Test results: ChEMBL document CHEMBL1833921, “Synthesis and biological evaluation of phenstatin metabolites” (Bioorg Med Chem, 2011)

Experiments:
OVCAR-5 = assay: Cytotoxicity against human OVCAR5 cells after 48 hrs by sulforhodamine B assay; assay type: functional; conditions: OVCAR-5, 48 h
DU-145 = assay: Cytotoxicity against human DU145 cells after 48 hrs by sulforhodamine B assay; assay type: functional; conditions: DU-145, 48 h
SK-MEL-2 = assay: Cytotoxicity against human SK-MEL-2 cells after 48 hrs by sulforhodamine B assay; assay type: functional; conditions: SK-MEL-2, 48 h
CCRF-CEM = assay: Cytotoxicity against human CCRF-CEM cells after 48 hrs by sulforhodamine B assay; assay type: functional
NCI-H522 = assay: Cytotoxicity against human NCI-H522 cells after 48 hrs by sulforhodamine B assay; assay type: functional; conditions: NCI-H522, 48 h
UACC-62 = assay: Cytotoxicity against human UACC62 cells after 48 hrs by sulforhodamine B assay; assay type: functional; conditions: UACC-62, 48 h
UO-31 = assay: Cytotoxicity against human UO31 cells after 48 hrs by sulforhodamine B assay; assay type: functional; conditions: UO-31, 48 h
NCI/ADR-RES = assay: Cytotoxicity against human NCI/ADR-RES cells after 48 hrs by sulforhodamine B assay; assay type: functional
MCF7 = assay: Cytotoxicity against human MCF7 cells after 48 hrs by sulforhodamine B assay; assay type: functional; conditions: MCF7, 48 h
MDA-MB-231 = assay: Cytotoxicity against human MDA-MB-231/ATCC cells after 48 hrs by sulforhodamine B assay; assay type: functional; conditions: MDA-MB-231, 48 h
MDA-MB-468 = assay: Cytotoxicity against human MDA-MB-468 cells after 48 hrs by sulforhodamine B assay; assay type: functional; conditions: MDA-MB-468, 48 h
EKVX = assay: Cytotoxicity against human EKVX cells after 48 hrs by sulforhodamine B assay; assay type: functional
SK-OV-3 = assay: Cytotoxicity against human SKOV3 cells after 48 hrs by sulforhodamine B assay; assay type: functional; conditions: SK-OV-3, 48 h
HL-60(TB) = assay: Cytotoxicity against human HL-60(TB) cells after 48 hrs by sulforhodamine B assay; assay type: functional; conditions: HL-60, 48 h
CAKI-1 = assay: Cytotoxicity against human Caki1 cells after 48 hrs by sulforhodamine B assay; assay type: functional; conditions: CAKI-1, 48 h
HCT-116 = assay: Cytotoxicity against human HCT116 cells after 48 hrs by sulforhodamine B assay; assay type: functional; conditions: HCT-116, 48 h
NCI-H322M = assay: Cytotoxicity against human NCI-H322M cells after 48 hrs by sulforhodamine B assay; assay type: functional
[1] = Inhibition of bovine brain tubulin polymerization after 30 mins by turbidimetry analysis; design: species or system Bos taurus
How it was run: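 Lyophilized bovine brain tubulin (97%) reconstituted to 5 mg/mL in 80 mM PIPES pH 6.9, 2 mM MgCl₂, 0.5 mM EGTA, 1.0 mM GTP and 5% glycerol. Compound in DMSO was added to this solution in a quartz cuvette at 0 °C. Assembly was followed as the rise in absorbance at 340 nm at 37 °C. IC₅₀ is the molar concentration halving the extent of assembly after 30 min.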

NCI-H460 = assay: Cytotoxicity against human NCI-H460 cells after 48 hrs by sulforhodamine B assay; assay type: functional; conditions: NCI-H460, 48 h
KM12 = assay: Cytotoxicity against human KM12 cells after 48 hrs by sulforhodamine B assay; assay type: functional; conditions: KM12, 48 h
SF-268 = assay: Cytotoxicity against human SF268 cells after 48 hrs by sulforhodamine B assay; assay type: functional; conditions: SF-268, 48 h
A549 [2] = assay: Cytotoxicity against human A549/ATCC cells after 48 hrs by sulforhodamine B assay; assay type: functional; conditions: A549, 48 h
K562 = assay: Cytotoxicity against human K562 cells after 48 hrs by sulforhodamine B assay; assay type: functional; conditions: K562, 48 h
MDA-MB-435 = assay: Cytotoxicity against human MDA-MB-435 cells after 48 hrs by sulforhodamine B assay; assay type: functional; conditions: MDA-MB-435, 48 h
SK-MEL-28 = assay: Cytotoxicity against human SK-MEL-28 cells after 48 hrs by sulforhodamine B assay; assay type: functional; conditions: SK-MEL-28, 48 h
HCC 2998 = assay: Cytotoxicity against human HCC2998 cells after 48 hrs by sulforhodamine B assay; assay type: functional; conditions: HCC 2998, 48 h
OVCAR-4 = assay: Cytotoxicity against human OVCAR4 cells after 48 hrs by sulforhodamine B assay; assay type: functional; conditions: OVCAR-4, 48 h
OVCAR-3 = assay: Cytotoxicity against human OVCAR3 cells after 48 hrs by sulforhodamine B assay; assay type: functional; conditions: OVCAR-3, 48 h
SF-539 = assay: Cytotoxicity against human SF539 cells after 48 hrs by sulforhodamine B assay; assay type: functional; conditions: SF-539, 48 h
COLO 205 = assay: Cytotoxicity against human COLO205 cells after 48 hrs by sulforhodamine B assay; assay type: functional; conditions: COLO 205, 48 h
A498 = assay: Cytotoxicity against human A498 cells after 48 hrs by sulforhodamine B assay; assay type: functional; conditions: A498, 48 h
HCT-15 = assay: Cytotoxicity against human HCT15 cells after 48 hrs by sulforhodamine B assay; assay type: functional; conditions: HCT-15, 48 h
M14 = assay: Cytotoxicity against human M14 cells after 48 hrs by sulforhodamine B assay; assay type: functional; conditions: M14, 48 h
Hs-578T = assay: Cytotoxicity against human HS578T cells after 48 hrs by sulforhodamine B assay; assay type: functional
SF-295 = assay: Cytotoxicity against human SF295 cells after 48 hrs by sulforhodamine B assay; assay type: functional; conditions: SF-295, 48 h
SN12C = assay: Cytotoxicity against human SN12C cells after 48 hrs by sulforhodamine B assay; assay type: functional
RXF 393 = assay: Cytotoxicity against human RXF393 cells after 48 hrs by sulforhodamine B assay; assay type: functional; conditions: RXF 393, 48 h
HL-60 = assay: Cytotoxicity against human HL60 cells after 48 hrs by sulforhodamine B assay; assay type: functional; conditions: HL-60, 48 h
A549 [3] = assay: Cytotoxicity against human A549 cells after 48 hrs by sulforhodamine B assay; assay type: functional; conditions: A549, 48 h
HT-29 = assay: Cytotoxicity against human HT29 cells after 48 hrs by sulforhodamine B assay; assay type: functional; conditions: HT-29, 48 h

SMILES | GI50 (OVCAR-5) [µM] | GI50 (DU-145) [µM] | GI50 (SK-MEL-2) [µM] | GI50 (CCRF-CEM) [µM] | GI50 (NCI-H522) [µM] | GI50 (UACC-62) [µM] | GI50 (UO-31) [µM] | GI50 (NCI/ADR-RES) [µM] | GI50 (MCF7) [µM] | GI50 (MDA-MB-231) [µM] | GI50 (MDA-MB-468) [µM] | GI50 (EKVX) [µM] | GI50 (SK-OV-3) [µM] | GI50 (HL-60(TB)) [µM] | IC50 [1] [µM] | GI50 (MDA-MB-435) [µM] | GI50 (OVCAR-3) [µM] | GI50 (A498) [µM] | GI50 (SF-295) [µM] | GI50 (HT-29) [µM] | further results
COc1cc(C(=O)c2ccc3c(c2)oc(=O)n3S(C)(=O)=O)cc(OC)c1OC | 5.77 | 3.04 | 5.11 | 3.35 | 2.34 | 5.3 | 6.81 | 2.03 | 4.43 | 4.85 | 2.82 | 4.58 | 2.84 | 2.52 | > 100 | 0.289 | 1.56 | 3.11 | 1.61 |  | GI50 (CAKI-1): 2.64 µM; GI50 (HCT-116): 2.31 µM; GI50 (NCI-H322M): 5.38 µM; GI50 (NCI-H460): 2.64 µM; GI50 (KM12): 1.15 µM; GI50 (SF-268): 7.95 µM; GI50 (A549 [2]): 4.68 µM; GI50 (K562): 0.588 µM; GI50 (SK-MEL-28): 11.3 µM; GI50 (HCC 2998): 6.75 µM; GI50 (OVCAR-4): 22.3 µM; GI50 (SF-539): 2.36 µM; GI50 (COLO 205): 2.5 µM; GI50 (HCT-15): 2 µM; GI50 (M14): 1.36 µM; GI50 (Hs-578T): 3.16 µM; GI50 (SN12C): 7.79 µM; GI50 (RXF 393): 4.63 µM
COc1ccc(C(=O)c2cc(OC)c(O)c(OC)c2)cc1OC | 12.9 | 4.49 | 5.29 | 4.05 | 3.64 | 8.41 | 2.16 | 0.854 | 0.433 | 4.79 | 1.97 | > 100 | 2.2 | 1.25 | > 100 | 0.273 | 2.33 | 3.36 | 2.08 |  | GI50 (CAKI-1): 3.01 µM; GI50 (HCT-116): 2.5 µM; GI50 (NCI-H322M): 3.44 µM; GI50 (NCI-H460): 3.44 µM; GI50 (KM12): 1.09 µM; GI50 (A549 [2]): 59.1 µM; GI50 (K562): 0.666 µM; GI50 (SK-MEL-28): 9.46 µM; GI50 (OVCAR-4): > 100 µM; GI50 (SF-539): 2.96 µM; GI50 (COLO 205): 14.2 µM; GI50 (HCT-15): 2.07 µM; GI50 (M14): 0.902 µM; GI50 (Hs-578T): 4.92 µM; GI50 (SN12C): 6.68 µM; GI50 (RXF 393): 1.88 µM
COc1ccc(C(=O)c2cc(OC)c(OC)c(OC)c2)c(OC)c1N |  | 0.0274 |  |  |  |  |  |  | 0.0106 |  |  |  |  |  | 10 | < 10 | 0.0202 | 0.0221 | 0.0199 | 0.0323 | GI50 (HL-60): 0.0331 µM; GI50 (A549 [3]): 0.039 µM
COc1cc(C(=O)c2ccc(OC)c(O)c2OC)cc(OC)c1O | 4.92 | 0.818 | 100 | 0.896 | 0.29 | 5.01 | 16.6 | 0.515 | 1.01 | 2.16 | 0.864 | 4.76 | 0.912 | 0.364 | 14.9 | 0.282 | 0.363 | 1.7 | 1.4 |  | GI50 (CAKI-1): 1.9 µM; GI50 (HCT-116): 1.41 µM; GI50 (NCI-H322M): 4.99 µM; GI50 (NCI-H460): 1.97 µM; GI50 (KM12): 0.409 µM; GI50 (SF-268): 4.25 µM; GI50 (A549 [2]): 3.47 µM; GI50 (K562): 0.153 µM; GI50 (SK-MEL-28): 100 µM; GI50 (HCC 2998): 2.89 µM; GI50 (OVCAR-4): 100 µM; GI50 (SF-539): 0.611 µM; GI50 (COLO 205): 4.83 µM; GI50 (HCT-15): 0.611 µM; GI50 (M14): 0.455 µM; GI50 (Hs-578T): 0.358 µM; GI50 (SN12C): 13.7 µM; GI50 (RXF 393): 0.755 µM
COc1ccc(C(=O)c2cc(OC)c(OC)c(OC)c2)c(O)c1O [HYDROXYPHENSTATIN] |  | 0.144 |  |  |  |  |  |  |  |  |  |  |  |  | 0.8 |  |  |  | 0.12 |  | 
COc1ccc(/C=C/c2cc(OC)c(OC)c(OC)c2)c(O)c1O |  | 0.512 |  |  |  |  |  |  |  |  |  |  |  |  | 1.9 |  |  |  |  |  | 
COc1ccc(C(=O)c2cc(OC)c(OC)c(OC)c2)c(N)c1 |  | 0.036 |  |  |  |  |  |  | 0.023 |  |  |  |  |  | 0.4 |  |  |  |  | 0.042 | 
COc1ccc(C(=O)c2cc(OC)c(OC)c(OC)c2)c(OC)c1NC(C)=O |  | 0.292 |  |  |  |  |  |  | 9.6 |  |  |  |  |  | > 50 |  | 3.3 | 0.0855 | 0.293 | 4.33 | GI50 (HL-60): 3.53 µM; GI50 (A549 [3]): 4.62 µM
COc1ccc(C(=O)c2cc(OC)c(OC)c(OC)c2)cc1N |  |  |  |  |  |  |  |  |  |  |  |  |  |  | 1.5 |  |  |  |  | 0.033 | GI50 (HL-60): 0.03 µM; GI50 (A549 [3]): 0.057 µM
